Measured values as given in ChEMBL document CHEMBL1138050, “Furan-2-ylmethylene thiazolidinediones as novel, potent, and selective inhibitors of phosphoinositide 3-kinase gamma” (J Med Chem, 2006).

Legend:
[1] = target: Dual specificity mitogen-activated protein kinase kinase 4 (Mus musculus) (UniProt P47809); assay: Residual activity at mouse MKK4 at 10 uM in presence of 10 uM ATP relative to control
Summary of the method: (§1)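 Single-concentration counter-screen across a panel of 80 Ser/Thr and Tyr protein kinases. Compound was tested at 10 µM with ATP at 10 µM. Activity remaining in each kinase is expressed relative to control.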

[2] = target: Dual specificity mitogen-activated protein kinase kinase 7 (Homo sapiens) (UniProt O14733); assay: Residual activity at human MKK7-beta at 10 uM in presence of 10 uM ATP relative to control; summary of the method: as §1
[3] = target: Ribosomal protein S6 kinase beta-1 (Homo sapiens) (UniProt P23443); assay: Residual activity at human p70S6K at 10 uM in presence of 10 uM ATP relative to control; summary of the method: as §1
[4] = target: Serine/threonine-protein kinase PAK 2 (Homo sapiens) (UniProt Q13177); assay: Residual activity at human PAK2 at 10 uM in presence of 10 uM ATP relative to control; summary of the method: as §1
[5] = target: cAMP-dependent protein kinase (PKA) (Homo sapiens) (UniProt P22694+P17612+P22612); assay: Residual activity at human PKA at 10 uM in presence of 10 uM ATP relative to control; assay type: protein assay; summary of the method: as §1
[6] = target: RAC-alpha serine/threonine-protein kinase (Homo sapiens) (UniProt P31749); assay: Residual activity at human PKBalpha at 10 uM in presence of 10 uM ATP relative to control; summary of the method: as §1
[7] = target: Protein kinase C delta type (Homo sapiens) (UniProt Q05655); assay: Residual activity at human PKCdelta at 10 uM in presence of 10 uM ATP relative to control; summary of the method: as §1
[8] = target: Protein kinase C epsilon type (Homo sapiens) (UniProt Q02156); assay: Residual activity at human PKCepsilon at 10 uM in presence of 10 uM ATP relative to control; summary of the method: as §1
[9] = target: RAF proto-oncogene serine/threonine-protein kinase (Homo sapiens) (UniProt P04049); assay: Residual activity at human c-RAF at 10 uM in presence of 10 uM ATP relative to control; summary of the method: as §1
[10] = target: Tyrosine-protein kinase CSK (Homo sapiens) (UniProt P41240); assay: Residual activity at human CSK at 10 uM in presence of 10 uM ATP relative to control
Summary of the method: (§2)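 Panel of Ser/Thr and Tyr protein kinases, each tested with 10 µM compound in the presence of 10 µM ATP; activity expressed relative to control.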

[11] = target: Receptor-type tyrosine-protein kinase FLT3 (Homo sapiens) (UniProt P36888); assay: Residual activity at human Flt3 at 10 uM in presence of 10 uM ATP relative to control; summary of the method: as §2
[12] = target: Glycogen synthase kinase-3 alpha (Homo sapiens) (UniProt P49840); assay: Residual activity at human GSK3alpha at 10 uM in presence of 10 uM ATP relative to control; summary of the method: as §2
[13] = target: Mitogen-activated protein kinase 8 (Homo sapiens) (UniProt P45983); assay: Residual activity at human JNK1alpha1 at 10 uM in presence of 10 uM ATP relative to control; summary of the method: as §1
[14] = target: MAP kinase-activated protein kinase 2 (Homo sapiens) (UniProt P49137); assay: Residual activity at human MAPKAPK2 at 10 uM in presence of 10 uM ATP relative to control; summary of the method: as §1
[15] = target: Dual specificity mitogen-activated protein kinase kinase 1 (Homo sapiens) (UniProt Q02750); assay: Residual activity at human MEK1 at 10 uM in presence of 10 uM ATP relative to control; summary of the method: as §1
[16] = target: MAP kinase-activated protein kinase 5 (Homo sapiens) (UniProt Q8IW41); assay: Residual activity at human PRAK at 10 uM in presence of 10 uM ATP relative to control; summary of the method: as §1
[17] = target: Rho-associated protein kinase 2 (Homo sapiens) (UniProt O75116); assay: Residual activity at human ROCK2 at 10 uM in presence of 10 uM ATP relative to control; summary of the method: as §1
[18] = target: Mitogen-activated protein kinase 11 (Homo sapiens) (UniProt Q15759); assay: Residual activity at human SAPK2b at 10 uM in presence of 10 uM ATP relative to control; summary of the method: as §1
[19] = target: Tyrosine-protein kinase SYK (Homo sapiens) (UniProt P43405); assay: Residual activity at human Syk at 10 uM in presence of 10 uM ATP relative to control; summary of the method: as §1
[20] = test system: THP-1; assay: Inhibition of MCP1-induced PKB/Akt phosphorylation in THP1 cells; assay type: functional, cell-based; details: Homo sapiens
Summary of the method: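 THP-1 monocytes starved 3 h in serum-free medium and pretreated with inhibitor or DMSO (15 min in methods; 20 min in figure legend). Stimulated with 100 nM MCP-1/CCL2 for 30 s, or with 50 ng/mL CSF-1 for 5 min. Phospho-Ser-473 and total Akt detected by Western blot and quantified.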

[21] = test system: THP-1; assay: Inhibition of MCP1-induced chemotaxis of THP1 cells; assay type: functional, cell-based; details: Homo sapiens
[22] = test system: Monocyte; assay: Inhibition of MCP1-induced chemotaxis of mouse primary monocytes; assay type: functional, cell-based
Summary of the method: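 Cells were starved and pretreated with inhibitor or DMSO, then chemotaxis was induced with MCP-1 (10^-9 M). Primary mouse monocytes: 10^7 5-day bone-marrow-derived monocytes in medium with 0.5% BSA and compound, placed in the upper chamber of a 5 µm transwell. MCP-1 plus compound in the lower chamber. After 3 h at 37 °C, 5% CO2, cells in the lower chamber were counted. IC50.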

[23] = AUC in rat at 10 mg/kg, iv; assay type: ADME, organism-based; parameters: dose 10 mg/kg, route intravenous; details: plasma
Summary of the method: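 Rats given a single 10 mg/kg dose, intravenously or orally. The compound was given as its potassium salt, prepared with KOH in THF/water, for the in vivo work.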

[24] = test system: Rattus norvegicus; assay: Volume of distribution in rat at 10 mg/kg, iv; assay type: ADME, organism-based; parameters: dose 10 mg/kg, route intravenous; details: in vivo
Summary of the method: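 Given to rats as a single 10 mg/kg intravenous dose of the potassium salt, run alongside a matching oral arm. Pharmacokinetic parameters derived were CL, AUC, Cmax, t1/2 and Vd.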

[25] = Metabolism in rat microsome after 1 hr; assay type: ADME; details: microsomes, read-out: Activity
[26] = target: CDK3/cyclin E (Homo sapiens) (UniProt P24864+O96020+Q00526); assay: Residual activity at human CDK3/CyclinE at 10 uM in presence of 10 uM ATP relative to control; assay type: protein-complex assay; summary of the method: as §2
[27] = target: Phosphatidylinositol 4,5-bisphosphate 3-kinase catalytic subunit alpha isoform (Homo sapiens, UniProt P42336); assay: Inhibition of human PI3Kalpha
[28] = target: Tyrosine-protein kinase ABL2 (Mus musculus) (UniProt Q4JIM5); assay: Residual activity at mouse Arg at 10 uM in presence of 10 uM ATP relative to control; summary of the method: as §1
[29] = target: Tyrosine-protein kinase Blk (Mus musculus) (UniProt P16277); assay: Residual activity at mouse Blk at 10 uM in presence of 10 uM ATP relative to control; summary of the method: as §1
[30] = target: Cyclin-dependent kinase 1/cyclin B1 (Homo sapiens) (UniProt P06493+P14635); assay: Residual activity at human CDK1/CyclinB at 10 uM in presence of 10 uM ATP relative to control; assay type: protein-complex assay; summary of the method: as §2
Sequence of Cyclin-dependent kinase 1/cyclin B1 (Homo sapiens) (P06493 whole entry, looked up): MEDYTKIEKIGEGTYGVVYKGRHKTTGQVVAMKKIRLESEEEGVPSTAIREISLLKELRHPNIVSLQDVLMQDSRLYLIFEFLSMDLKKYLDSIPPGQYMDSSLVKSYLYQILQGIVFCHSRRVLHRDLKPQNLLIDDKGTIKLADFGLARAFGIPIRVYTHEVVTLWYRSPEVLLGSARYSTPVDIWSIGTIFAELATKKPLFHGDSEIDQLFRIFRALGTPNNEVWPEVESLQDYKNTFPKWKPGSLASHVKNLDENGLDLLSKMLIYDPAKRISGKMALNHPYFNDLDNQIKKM
Sequence of Cyclin-dependent kinase 1/cyclin B1 (Homo sapiens) (P14635 whole entry, looked up): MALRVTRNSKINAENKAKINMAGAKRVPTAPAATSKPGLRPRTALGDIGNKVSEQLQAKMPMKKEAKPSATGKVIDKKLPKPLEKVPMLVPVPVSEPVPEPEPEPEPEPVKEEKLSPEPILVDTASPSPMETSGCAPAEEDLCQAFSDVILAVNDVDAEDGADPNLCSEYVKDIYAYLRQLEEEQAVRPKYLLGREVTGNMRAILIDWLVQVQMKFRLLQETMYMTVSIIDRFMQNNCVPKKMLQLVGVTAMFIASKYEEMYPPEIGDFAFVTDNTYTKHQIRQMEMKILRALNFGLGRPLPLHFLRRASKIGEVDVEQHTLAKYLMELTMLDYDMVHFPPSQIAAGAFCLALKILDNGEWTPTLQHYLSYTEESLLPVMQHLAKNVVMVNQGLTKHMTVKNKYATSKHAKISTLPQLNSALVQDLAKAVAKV

Sequence of Tyrosine-protein kinase CSK (Homo sapiens) (P41240 2-450 limits assumed): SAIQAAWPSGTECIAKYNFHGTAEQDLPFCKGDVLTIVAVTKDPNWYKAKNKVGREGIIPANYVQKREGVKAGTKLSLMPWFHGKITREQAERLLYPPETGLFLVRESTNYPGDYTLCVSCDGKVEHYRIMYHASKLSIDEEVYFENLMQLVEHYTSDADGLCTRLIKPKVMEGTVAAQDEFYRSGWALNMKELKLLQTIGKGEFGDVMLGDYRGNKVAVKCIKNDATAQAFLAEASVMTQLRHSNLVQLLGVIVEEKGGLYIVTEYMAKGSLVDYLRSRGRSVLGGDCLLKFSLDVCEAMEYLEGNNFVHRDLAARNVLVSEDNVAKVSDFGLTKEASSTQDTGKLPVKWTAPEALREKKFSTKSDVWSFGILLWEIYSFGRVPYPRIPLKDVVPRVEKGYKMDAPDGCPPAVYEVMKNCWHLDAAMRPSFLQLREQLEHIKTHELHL
Sequence of RAF proto-oncogene serine/threonine-protein kinase (Homo sapiens) (P04049 whole entry): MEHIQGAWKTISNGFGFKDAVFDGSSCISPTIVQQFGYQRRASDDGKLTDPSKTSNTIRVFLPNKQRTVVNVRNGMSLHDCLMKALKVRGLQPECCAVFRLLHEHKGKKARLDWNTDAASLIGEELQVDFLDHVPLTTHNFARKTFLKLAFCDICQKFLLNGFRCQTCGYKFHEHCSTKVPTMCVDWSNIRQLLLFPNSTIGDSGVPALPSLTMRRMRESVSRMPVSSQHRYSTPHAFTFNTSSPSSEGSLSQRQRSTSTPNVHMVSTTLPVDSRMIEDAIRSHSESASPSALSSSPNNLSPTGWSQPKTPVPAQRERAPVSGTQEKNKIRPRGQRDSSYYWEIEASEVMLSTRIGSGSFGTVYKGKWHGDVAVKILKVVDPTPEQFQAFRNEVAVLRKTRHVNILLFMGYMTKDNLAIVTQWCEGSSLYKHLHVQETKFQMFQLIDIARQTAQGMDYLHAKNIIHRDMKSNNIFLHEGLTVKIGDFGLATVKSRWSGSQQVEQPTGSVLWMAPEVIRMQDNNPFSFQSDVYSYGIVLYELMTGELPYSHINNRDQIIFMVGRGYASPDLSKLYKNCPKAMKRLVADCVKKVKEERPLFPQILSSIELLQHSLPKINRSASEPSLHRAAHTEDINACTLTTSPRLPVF
Sequence of Tyrosine-protein kinase Blk (Mus musculus) (P16277 whole entry): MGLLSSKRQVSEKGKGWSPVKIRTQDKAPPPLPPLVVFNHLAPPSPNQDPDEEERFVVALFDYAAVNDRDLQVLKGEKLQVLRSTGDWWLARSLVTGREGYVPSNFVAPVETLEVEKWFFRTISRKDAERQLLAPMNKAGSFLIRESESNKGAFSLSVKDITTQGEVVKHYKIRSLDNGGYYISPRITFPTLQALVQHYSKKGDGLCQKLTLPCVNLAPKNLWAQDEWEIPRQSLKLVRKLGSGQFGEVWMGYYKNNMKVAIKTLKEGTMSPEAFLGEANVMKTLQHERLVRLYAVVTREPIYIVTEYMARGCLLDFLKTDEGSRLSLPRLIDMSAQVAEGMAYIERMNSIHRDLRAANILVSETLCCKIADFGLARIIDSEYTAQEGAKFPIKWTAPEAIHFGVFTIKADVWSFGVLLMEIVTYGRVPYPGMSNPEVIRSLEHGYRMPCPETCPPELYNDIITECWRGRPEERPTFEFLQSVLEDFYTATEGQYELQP
Sequence of Receptor-type tyrosine-protein kinase FLT3 (Homo sapiens) (P36888 whole entry): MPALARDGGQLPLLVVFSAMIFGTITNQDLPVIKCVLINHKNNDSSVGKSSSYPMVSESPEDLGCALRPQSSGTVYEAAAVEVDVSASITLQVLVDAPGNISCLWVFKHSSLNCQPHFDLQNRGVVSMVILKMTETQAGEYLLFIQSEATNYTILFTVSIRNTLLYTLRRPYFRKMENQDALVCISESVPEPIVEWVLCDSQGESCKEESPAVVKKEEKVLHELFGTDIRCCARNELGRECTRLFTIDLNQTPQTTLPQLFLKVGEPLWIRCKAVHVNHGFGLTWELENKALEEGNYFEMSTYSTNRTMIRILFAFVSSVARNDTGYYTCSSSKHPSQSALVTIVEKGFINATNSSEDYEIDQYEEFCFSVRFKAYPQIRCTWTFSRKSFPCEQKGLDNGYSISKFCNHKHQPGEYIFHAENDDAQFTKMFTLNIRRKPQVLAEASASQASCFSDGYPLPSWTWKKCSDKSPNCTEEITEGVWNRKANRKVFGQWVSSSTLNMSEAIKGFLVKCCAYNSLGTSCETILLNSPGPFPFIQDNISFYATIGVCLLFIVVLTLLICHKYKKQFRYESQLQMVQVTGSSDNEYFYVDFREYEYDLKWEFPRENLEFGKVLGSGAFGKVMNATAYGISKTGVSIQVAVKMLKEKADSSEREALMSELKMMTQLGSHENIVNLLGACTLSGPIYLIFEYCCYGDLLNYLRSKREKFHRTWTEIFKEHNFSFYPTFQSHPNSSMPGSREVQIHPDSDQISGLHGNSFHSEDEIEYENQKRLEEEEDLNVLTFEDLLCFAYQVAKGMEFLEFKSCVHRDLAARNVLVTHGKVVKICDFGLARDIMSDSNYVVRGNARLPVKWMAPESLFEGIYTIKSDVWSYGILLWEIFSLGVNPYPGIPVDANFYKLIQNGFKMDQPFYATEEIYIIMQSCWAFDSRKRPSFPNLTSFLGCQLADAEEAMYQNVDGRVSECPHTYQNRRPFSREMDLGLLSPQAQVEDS
Sequence of Protein kinase C epsilon type (Homo sapiens) (Q02156 whole entry): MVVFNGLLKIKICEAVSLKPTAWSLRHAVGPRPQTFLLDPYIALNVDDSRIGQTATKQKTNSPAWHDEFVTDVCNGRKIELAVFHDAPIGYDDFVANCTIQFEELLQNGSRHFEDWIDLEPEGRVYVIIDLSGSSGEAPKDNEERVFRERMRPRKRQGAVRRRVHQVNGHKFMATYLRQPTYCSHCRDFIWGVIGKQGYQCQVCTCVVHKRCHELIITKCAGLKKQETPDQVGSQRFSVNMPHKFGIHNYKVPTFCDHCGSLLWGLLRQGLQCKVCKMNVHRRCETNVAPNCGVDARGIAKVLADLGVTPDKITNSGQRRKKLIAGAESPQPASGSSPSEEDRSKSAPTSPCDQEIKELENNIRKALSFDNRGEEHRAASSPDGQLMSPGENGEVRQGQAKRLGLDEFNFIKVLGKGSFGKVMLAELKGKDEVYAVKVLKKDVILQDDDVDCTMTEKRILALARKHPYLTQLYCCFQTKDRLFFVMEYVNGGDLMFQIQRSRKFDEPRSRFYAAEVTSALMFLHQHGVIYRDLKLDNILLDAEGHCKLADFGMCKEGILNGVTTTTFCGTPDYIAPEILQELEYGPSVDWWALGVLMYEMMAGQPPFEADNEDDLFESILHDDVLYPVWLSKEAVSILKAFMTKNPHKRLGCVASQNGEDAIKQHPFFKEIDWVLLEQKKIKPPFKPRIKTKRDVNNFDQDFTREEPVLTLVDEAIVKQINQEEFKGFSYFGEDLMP
Sequence of Mitogen-activated protein kinase 8 (Homo sapiens) (P45983 whole entry): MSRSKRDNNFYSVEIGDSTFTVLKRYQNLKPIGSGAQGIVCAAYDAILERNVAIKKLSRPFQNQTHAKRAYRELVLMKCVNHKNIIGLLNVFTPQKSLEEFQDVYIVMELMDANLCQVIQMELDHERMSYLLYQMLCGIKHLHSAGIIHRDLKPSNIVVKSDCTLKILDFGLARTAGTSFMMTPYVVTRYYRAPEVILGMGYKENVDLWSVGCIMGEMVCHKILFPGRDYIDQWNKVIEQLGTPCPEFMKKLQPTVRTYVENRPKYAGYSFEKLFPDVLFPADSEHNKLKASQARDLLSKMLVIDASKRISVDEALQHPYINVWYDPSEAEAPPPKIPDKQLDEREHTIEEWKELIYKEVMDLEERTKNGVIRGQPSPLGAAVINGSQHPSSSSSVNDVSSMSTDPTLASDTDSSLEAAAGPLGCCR
Sequence of MAP kinase-activated protein kinase 2 (Homo sapiens) (P49137 whole entry, looked up): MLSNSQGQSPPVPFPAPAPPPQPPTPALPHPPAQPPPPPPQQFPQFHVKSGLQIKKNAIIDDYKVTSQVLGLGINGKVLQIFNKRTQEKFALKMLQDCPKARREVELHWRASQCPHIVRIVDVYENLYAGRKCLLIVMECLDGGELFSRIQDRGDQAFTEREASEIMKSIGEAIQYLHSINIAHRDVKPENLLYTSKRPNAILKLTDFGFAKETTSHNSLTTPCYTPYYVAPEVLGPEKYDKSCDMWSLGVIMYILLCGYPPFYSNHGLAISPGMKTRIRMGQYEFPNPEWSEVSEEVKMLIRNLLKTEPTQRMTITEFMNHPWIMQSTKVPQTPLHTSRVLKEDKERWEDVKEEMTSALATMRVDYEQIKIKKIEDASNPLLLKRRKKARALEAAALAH

Work on `O=C1NC(=O)/C(=C/c2ccc(-c3ccc(F)cc3O)o2)S1` yielded an Activity [1] of 85%, an Activity [2] of 2% and an Activity [3] of 190%. For the same compound, the Activity [4] was 178%, the Activity [5] was 89% and the Activity [6] was 97%. For the same compound, the Activity [7] was 109%, the Activity [8] was 93% and the Activity [9] was 99%. It also gave an Activity [10] of 103%, an Activity [11] of 93% and an Activity [12] of 66%. The Activity [13] was 97%, the Activity [14] was 117% and the Activity [15] was 96%. It also gave an Activity [16] of 95%, an Activity [17] of 90% and an Activity [18] of 89%. It also gave an Activity [19] of 93%, an IC50 [20] of 0.4 µM and an IC50 [21] of 53 µM. For the same compound, the IC50 [22] was 52 µM, the AUC [23] was 4.4 µg·h/mL and the Vdss [24] was 25.3 L/kg. The metabolised at 1 h [25] was 16%, the Activity [26] was 117% and the IC50 [27] was 0.94 µM. It also gave an Activity [28] of 85%, an Activity [29] of 70% and an Activity [30] of 80%.
